Screens: PubChem BioAssay, several laboratories
A selection: hits, their analogues and other compounds. The true share with any hit is near 1.9%.
RanGTP-Impb inh – inhibitors of RanGTP-importin-beta interaction, primary screen, biochemical, FRET, CFP-Ran, YFP-importin-beta, homogeneous. Ran GTPase (GTP-bound) - importin-beta complex. cell-free CFP-Ran/YFP-importin-beta FRET ratio. inhibition, % (no concentration beside the values). hit rate 1.1% among 300,000;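 active means more than half of the replicate wells show a fall in the fluorescence ratio signal beyond about 16%, limit read from the data, passing the limit was not always enough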;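 further: 0% = DMSO wells and 100% = Ran loaded with GDP instead of GTP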
Hck-Nef inh – inhibitors of Nef-activated human Hck kinase, primary screen, biochemical, Z-Lyte FRET, 384-well, Hck-YEEI; Recombinant Hck-YEEI plus Nef, Z-Lyte FRET kinase assay; inhibition, % at 20 µM; hit rate 0.68% among 220,000; Tyrosine-protein kinase HCK (Homo sapiens), P08631;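 active means Hck-Nef kinase inhibition above about 50%, limit read from the data; inactive means inhibition below that limit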;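 further: 0% = DMSO with Hck plus Nef and 100% = Hck alone without Nef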
Runt-SMMHC FRET – inhibitors of RUNX1 Runt–CBFb-SMMHC binding, primary screen, biochemical, FRET, Cerulean-Runt, Venus-CBFb-SMMHC, uHTS; Runt-related transcription factor 1 (Homo sapiens) + Core-binding factor subunit beta …; Cerulean-Runt/Venus-CBFb-SMMHC FRET ratio 530/480, 1 h; inhibition, % at 20 µM; hit rate 0.74% among 220,000;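 active means mean inhibition across duplicate retests at 20 µM reaching about 50%, limit read from the data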;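 further: 0% = DMSO wells and 100% = wells with excess untagged CBFb-SMMHC; inhibitors lower the FRET ratio by blocking Runt binding to CBFb-SMMHC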
Target sequence (Q01196 whole entry, looked up): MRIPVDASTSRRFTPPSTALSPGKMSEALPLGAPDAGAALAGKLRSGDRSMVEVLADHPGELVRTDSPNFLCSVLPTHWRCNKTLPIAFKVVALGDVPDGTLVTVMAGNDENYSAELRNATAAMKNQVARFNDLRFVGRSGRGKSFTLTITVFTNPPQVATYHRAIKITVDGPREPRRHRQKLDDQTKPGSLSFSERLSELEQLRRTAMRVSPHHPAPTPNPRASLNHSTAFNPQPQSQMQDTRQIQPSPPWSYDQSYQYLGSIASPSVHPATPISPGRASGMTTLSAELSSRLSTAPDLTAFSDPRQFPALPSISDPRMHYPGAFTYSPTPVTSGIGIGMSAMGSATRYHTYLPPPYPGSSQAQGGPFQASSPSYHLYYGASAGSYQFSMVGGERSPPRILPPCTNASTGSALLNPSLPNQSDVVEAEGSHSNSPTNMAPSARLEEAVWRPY
Target sequence (Q13951 whole entry, looked up): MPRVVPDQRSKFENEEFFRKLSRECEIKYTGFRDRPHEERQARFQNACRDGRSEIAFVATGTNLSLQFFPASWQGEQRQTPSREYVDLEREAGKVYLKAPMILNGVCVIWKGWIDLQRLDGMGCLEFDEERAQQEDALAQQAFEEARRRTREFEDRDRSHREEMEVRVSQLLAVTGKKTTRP
TbHK1 inh – Trypanosoma brucei hexokinase 1 inhibitors, primary screen, biochemical, G6PDH-coupled NADH absorbance, MLSCN library. recombinant TbHK1, G6PDH-coupled NADH A340. hit rate 0.11% among 220,000. hexokinase 1 [Trypanosoma brucei]. inhibition, % at 10 µM;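 active means inhibition of 50% or more in the single-dose primary screen; inactive means inhibition below 50%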
Runt-CBFb FRET – inhibitors of RUNX1 Runt–CBFb binding, primary screen, biochemical, FRET, Cerulean-Runt, Venus-CBFb, uHTS; Runt-related transcription factor 1 (Homo sapiens) + Core-binding factor subunit beta …; Cerulean-Runt/Venus-CBFb FRET ratio 530/480, 1 h; inhibition, % at 20 µM; hit rate 0.46% among 220,000;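 active means inhibition over about 50% at 20 µM in the single-dose screen, limit read from the data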;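 further: 0% = DMSO wells and 100% = excess unlabeled CBFb competitor control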
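Assay system: Cerulean-tagged RUNX1 Runt domain (FRET donor) fusion protein / Amount: 100 nM each of Venus-CBFb and Cerulean-Runt domain / Medium: Tris buffer pH 7.5 with salts and BSA / Also added: Venus-CBFb 100 nM / Schedule: 1 h complex formation plus 1 h compound treatment, room temperature / Signal: FRET fluorescence / Read-out: loss of energy transfer signal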
YIC FRET counter – YIC intramolecular FRET probe signal interference, dose response, counter-screen for RanGTP-importin-beta inhibitor project, biochemical, fluorescence FRET | hit rate 40% among 1,000 | AID 435026, 2010 | IC50, µM | shares compounds with RanGTP-Impb inh | Purified YIC probe, intramolecular FRET ratio YFP/CFP;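 active means fitted half-maximal inhibitory concentration no more than tenfold above the top dose tested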
The depositor's hits bear a star; ? = inconclusive; . = not tested or not shown.

SMILES | RanGTP-Impb inh | Hck-Nef inh | Runt-SMMHC FRET | TbHK1 inh | Runt-CBFb FRET | YIC FRET counter
CC1CCCCN1C(=O)Cn1c(=O)oc2cc(S(=O)(=O)N3CCCC3)ccc21 (centres undefined) | 17* | . | . | . | . | >50
COc1ccc(NC(=O)N2CCCCCC2)cc1 | 21* | 0 | 3 | 3 | 0 | >50
COc1ccc(-c2nc(/C=C3\C(C)=Nc4ccccc43)c(O)o2)cc1 | 28* | -21 | -19 | -10 | -11 | >50
COCc1ccc(CN2CCCC(CO)(Cc3cccc(OC)c3)C2)o1 (centres undefined) | -3 | -4 | 3 | -11 | 0 | .
Oc1ccccc1/C=N/Nc1cc(N2CCCC2)nc(N2CCCC2)n1 | 29* | 1 | -2 | -11 | -3 | >50
COc1ccc(CCNC(=O)c2cc3c(=O)n4ccccc4nc3n(CCCN3CCOCC3)c2=N)cc1 | 20* | . | . | . | . | 21*
CCNc1nnc(CSc2nc3ccccc3s2)s1 | 18* | 10 | 3 | 1 | 0 | >50
Cc1nc2ccc(NC(=O)c3nn(CC(C)C)c(=O)c4ccccc34)cc2s1 | 20* | 0 | -4 | -13 | -2 | >50
CC(=O)c1cccc(OCC(=O)N(C)CC(=O)Nc2ccc(F)cc2)c1 | 65* | 3 | 2 | -7 | -2 | >50
CCc1ccc(C(=O)COC(=O)[C@@H](NC(N)=O)[C@@H](C)CC)cc1 | 1 | 5 | -2 | 4 | -1 | .
Cc1onc(-c2c(Cl)cccc2Cl)c1C(=O)NCC1CCCO1 (centres undefined) | -3 | 1 | 3 | 0 | -1 | .
CCOC(=O)c1sc(NC(=O)CSc2nc(C)cc(C)n2)c(C#N)c1C | 21* | 1 | 1 | -3 | -4 | >50
CC(C)c1ccc(NC(=O)c2ccc(NC3=NC4CS(=O)(=O)CC4S3)cc2)cc1 (centres undefined) | 4 | . | . | . | . | .
Cc1ccc(/C=C2/NC(=O)N(Cc3ccccc3)C2=O)o1 | -1 | 7 | 25 | -6 | 28 | .
COC(=O)c1ccc(NC(=O)C(=O)N2CCN(C(=S)Nc3ccccc3OC)CC2)cc1 | 20* | 6 | 3 | 29 | -1 | >50
CN(C)c1oc(-c2cccs2)nc1C#N | 24* | 1 | -2 | -30 | 1 | >50
CCCCOc1ccc(OCCSc2nc3ccccc3n2CC(=O)O)cc1 | 18* | . | . | . | . | >50
Cc1ccc2nc(SCC(=O)NCc3ccco3)nc(=O)n2c1 | -2 | . | . | . | . | .
CN=c1scc(-c2ccc(F)cc2)n1/N=C/c1ccc(O)c(O)c1 | . | 26 | 4 | -12 | 8 | .
O=C(/C=C/c1ccccc1[N+](=O)[O-])N1CCN(c2ccc(F)cc2)CC1 | 24* | 16 | 2 | -4 | 0 | >50
O=C(O)c1ccc(Cl)c(S(=O)(=O)Nc2ccccc2C(=O)Nc2ccc(Cl)cc2)c1 | -1 | . | . | . | . | .
COC(=O)c1ccccc1NCc1cc(=O)oc2cc(O)c(O)cc12 | 20* | . | . | . | . | 4.5*
CCOC(=O)N1CCN(C(=O)c2ccc3c(SCC(=O)O)c4c(nc3c2)CCCC4)CC1 | 0 | 18 | 2 | 1 | 2 | .
CC1CCN(C(=O)Cn2c(=O)oc3cc(S(=O)(=O)N4CCCCC4)ccc32)CC1 | 0 | . | . | . | . | .
CC(c1nc2ccccc2n1Cc1ccccc1)N1CCCCC1 (centres undefined) | 26* | . | . | . | . | >50
SMILES | RanGTP-Impb inh | Hck-Nef inh | Runt-SMMHC FRET | TbHK1 inh | Runt-CBFb FRET | YIC FRET counter
O=C(c1ccco1)N1CCN(c2cc(=O)n(-c3ccc(Cl)cc3)c(=O)[nH]2)CC1 | 48* | 0 | 2 | -2 | 0 | >50
CCOCCCn1c(SCC(=O)NC(C)(C)C)nc2ccccc2c1=O | -3 | 1 | 11 | 3 | 2 | .
N#CC1=C(N)SC(N)=C(C#N)C1CCc1ccccc1 | ? | 5 | 39 | -9 | 26 | .
Cc1nn(C)cc1S(=O)(=O)N1CCCC(C(=O)O)C1 (centres undefined) | -4 | 16 | -2 | -4 | 0 | .
Cn1nnnc1SCC(=O)Nc1nn(-c2ccccc2)nc1C(N)=O | 18* | 15 | -3 | 5 | 1 | >50
Cc1ccc(S(=O)(=O)NCCN(CCNS(=O)(=O)c2ccc(C)cc2)S(C)(=O)=O)cc1 | 21* | 0 | -3 | -2 | -4 | >50
COc1ccc2c(c1)O/C(=C\c1ccco1)C2=O | 21* | 27 | 61* | -29 | 14 | 19*
Cc1ccc(NC(=O)CCSCCc2ccccn2)cc1 | 4 | 6 | 4 | -3 | -24 | .
Cc1cccn2c(=O)c(/C=C(\C#N)C(N)=O)c(N3CCN(c4ccccc4)CC3)nc12 | 5 | . | . | . | . | .
CCCCN(Cc1ccco1)S(=O)(=O)c1ccc(-c2ccc(=O)[nH]n2)s1 | 0 | . | . | . | . | .
COc1ccc(N2C(=O)N3[C@H](c4ccc(Br)cc4)[C@@H]4C(=O)N(C(C)(C)C)C(=O)[C@@H]4[C@]3(Cc3ccccc3)C2=O)cc1 | 26* | . | . | . | . | >50
C=CCN1C(=O)/C(=C2/Sc3ccccc3N2CC)SC1=S | 17* | . | . | . | . | >50
O=C(Nc1ccc(OC(F)(F)F)cc1)c1ccc2nc[nH]c2c1 | 20* | . | . | . | . | >50
COC(=O)C(C)Oc1ccc2c(c1)O/C(=C\c1ccco1)C2=O (centres undefined) | 21* | . | . | . | . | 17*
CC(O)CNc1nc2ccccc2n1CC(=O)NC12CC3CC(CC(C3)C1)C2 (centres undefined) | 22* | 26 | 1 | -1 | -3 | >50
C/C(CC(=O)Nc1ccc(Cl)cn1)=N\NC(=O)Cc1cccs1 | 1 | 19 | 3 | -6 | -1 | .
CC(C)OC(=O)c1nnn(-c2nonc2N)c1CN1CCCCCC1 | 24* | 1 | -4 | 4 | -3 | >50
Cc1nnc(Sc2nc3c(c(=O)n(C)c(=O)n3C)n2Cc2ccccc2Cl)s1 | 17* | 9 | . | -2 | . | >50
Cc1ccc(N2NC(=O)/C(=C\c3cc4c(cc3[N+](=O)[O-])OCO4)C2=O)cc1C | 25* | 15 | 7 | 2 | 13 | >50
COc1ccc(N2CSC3=C(C#N)C(c4cccc(OC)c4OC)CC(=O)N3C2)cc1 (centres undefined) | 2 | 0 | 33 | -22 | 15 | .
CCOc1ccc(C(=O)c2cc3ccc(O)cc3oc2=O)cc1 | 53* | 32 | 90* | -12 | 86* | 8*
Cc1cc(Nc2ccccc2)nn1C(=O)c1ccccc1 | 18* | 3 | -6 | -7 | -2 | >50
Cc1ccc(NC2CCCN(C(=O)CSc3ccncc3)C2)cc1C (centres undefined) | 3 | . | . | . | . | .
Cc1cc(C)c2nc(N3CCN(C)CC3)c(C#N)cc2c1 | 6 | 8 | 34 | 1 | 7 | .
